According to the RNAGym collection of RNA variant scans (doi:10.1126/science.aae0568):
Fewer inactive variants are shown than the library holds.

B1: tRNA (parent)
chain: GUUCCGUUGGCGUAAUGGUAACGCGUCUCCCUCCUAAGGAGAAGACUGCGGGUUCGAGUCCCGUACGGAACG

Variants of: B1
Test: yeast fitness relative to wild type (ratio to wild type); higher = fitter; tRNA-Arg(CCU), competitive growth, 37 C, YPD
Summary of the method: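 Start and end populations of a pooled competition were compared by 100-nucleotide paired-end sequencing of gene amplicons. The Saccharomyces cerevisiae strains carried tRNA-Arg(CCU) gene variants at the native genomic locus, synthesised with a 3% per-site mutation rate at 69 sites, and competed in YPD at 37°C for 24 hours in six parallel replicates. Darwinian fitness relative to wild type was based on the change in genotype frequencies. Genotypes required ≥ 100 starting reads, and estimates < 0.5 were set to 0.5.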

Variant	yeast fitness
GUUCCGUUGGCGUAAUGGUAACGCGUCUCCCUCUUAAGGAGAAAACUGCGGGUUCGAGUCCCGUGCGGAACG	≤ 0.5
GUUCCGUUGGCGUAAUGGUAACGCGUCUCCCUCUUAUGGAGAAGAAUGCGAGUUCGAGUCCCGUACGGAACG	0.567
GUUCCGUUGGCGUAAUGGUAACGCGUCUCCCUCUUAAGGAGCAGACUGCGGGUUCCAGUCCCGUACGGAACG	≤ 0.5
GUUCCGUUGGCGUAAUGGUAACGCGUCUCCCUCUUAAGGAGAAGACUGCGCGUUCGACUCCCGUACGGAACG	≤ 0.5
GUUCCGUUGGCGUAAUGGUAACGCGUCUCCCUCUUAGGGAGAAGAUUGCGGGUUCGAGUCACGUACGGAACG	0.589
GUUCCGUUGGCGUAAUGGUAACGCGUCUCCCUCUUAAGGAGAAGACUGCGGGUUCGAGUCCGGUAGUGAACG	≤ 0.5
GUUCCGUUGGCGUAAUGGUAACGCGUCUCCCUCUUAAGGCGCAGACUACGGGUUCGAGUCCCGUACGGAACG	≤ 0.5
GUUCCGUUGGCGUAAUGGUAACGCGUCUCCCUCUUAAGGAGAAGACUGUGGGUUUGAGUCCCGUACAGAACG	≤ 0.5
GUUCCGUUGGCGUAAUGGUAACGCGUCUCCCUCUUAAGGAGAAGACUGCCGGUUCGAGUCCCGUACGGAACG	0.528
GUUCCGUUGGCGUAAUGGUAACGCGUCUCCCUCUUAAGGAGAAGACUGCGGGUUCGAGUCCCGUUCGGAACG	0.574
GUUCCGUUGGCGUAAUGGUAACGCGUCUCCCUCUUAAGGAGAAGACUGUGGGUUCGAGUCCCGUCCGGAACG	0.612
GUUCCGUUGGCGUAAUGGUAACGCGUCUCCCUCUUAAGGGGAAGACUGCGGGUUGGAGUCCCGUACGGAACG	≤ 0.5
GUUCCGUUGGCGUAAUGGUAACGCGUCUCCCUCUUAUGGAGAAGACUGCGGGUUCGAGUCCCGUAUGGAACG	≤ 0.5
GUUCCGUUGGCGUAAUGGUAACGCGUCUCCCUCUUAAGGAGAAGACUGAGGGUUCCAGUCCAGUCCGGAACG	0.519
GUUCCGUUGGCGUAAUGGUAACGCGUCUCCCUCUUAAGGGGAAGACUGCGGGUCCGGGUCCCGUACGGAACG	≤ 0.5
GUUCCGUUGGCGUAAUGGUAACGCGUCUCCCUCUUAAAGAGAAGACUGCGGGUUCAAGUCCCGUACGGAACG	0.611
GUUCCGUUGGCGUAAUGGUAACGCGUCUCCCUCUUAAGGGGAAGACUGCGGGUUCGAGUCCCGUACGGUACG	0.574
GUUCCGUUGGCGUAAUGGUAACGCGUCUCCCUCUUAAGGAGAAGAGUGCGGGUUCGACUUCCGUAGGGAACG	≤ 0.5
GUUCCGUUGGCGUAAUGGUAACGCGUCUCCCUCUUAAGGAGAAGACUGCGGGUUCGAGUGCCGUACGGGACG	≤ 0.5

Variant	yeast fitness
GUUCCGUUGGCGUAAUGGUAACGCGUCUCCCUCUUAAGGAGAAGACUGGGGCUUUGAGUCCGGUACGGAACG	0.75
GUUCCGUUGGCGUAAUGGUAACGCGUCUCCCUCUUAAGCAGAAGACUGCGGGUUCGAGUCCCGUACGGUACG	≤ 0.5
GUUCCGUUGGCGUAAUGGUAACGCGUCUCCCUCUUAAGGCGAAGACUGCGGGUUCGAGUCCCGUACGCAACG	≤ 0.5
GUUCCGUUGGCGUAAUGGUAACGCGUCUCCCUCUUAAGGAGAAGACUGCGGGUUCGAGUUCCGUACGGAACG	0.563
GUUCCGUUGGCGUAAUGGUAACGCGUCUCCCUCUUAAGGAGAAGACUGCGGGUUCGAGUCACGUACGGAACG	0.563
GUUCCGUUGGCGUAAUGGUAACGCGUCUCCCUCUUAAGGAGAAGACUGCGGGUUCGAGUCCCGUACGGACCG	0.73
GUUCCGUUGGCGUAAUGGUAACGCGUCUCCCUCUUAAGGAGAAGACUGCGGGUUCGAGUCCCGUACGGAUCG	0.662
GUUCCGUUGGCGUAAUGGUAACGCGUCUCCCUCUUAAGGAGAAGACUGCGGGUUCGAGUCCCGUACGGAGCG	0.803
GUUCCGUUGGCGUAAUGGUAACGCGUCUCCCUCUUAAGCAGAAGACUGCGGGUUCGAGUCCCGUAUGGAACG	≤ 0.5
GUUCCGUUGGCGUAAUGGUAACGCGUCUCCCUCUUAAGGAGAACACGGCGGGUUCGAGUCCCGUACGGAACG	0.659
GUUCCGUUGGCGUAAUGGUAACGCGUCUCCCUCUUAAGGAGAAGACUGCAGGUUCGAGCCCAGAACGGAACG	≤ 0.5
GUUCCGUUGGCGUAAUGGUAACGCGUCUCCCUCUUUAGGAGAAGACUGCGGGUUCGAGUCCCGUACGGAACG	≤ 0.5
GUUCCGUUGGCGUAAUGGUAACGCGUCUCCCUCUUAAGGAGAAGACUGCGGGUUCGUGUCCCGUACGGAACG	≤ 0.5
GUUCCGUUGGCGUAAUGGUAACGCGUCUCCCUCUUAAGGAGAAGACUGCGGGUUCGGGUCCCGUACGGAACG	0.737
GUUCCGUUGGCGUAAUGGUAACGCGUCUCCCUCUUAAGGAGUAGACUGCGGGUUCGAGUCCCGUAUGGAACG	≤ 0.5
GUUCCGUUGGCGUAAUGGUAACGCGUCUCCCUCUUAAGGAGAAGACUGCGGCUUCGAGUCCCGUACGGAUCG	≤ 0.5
GUUCCGUUGGCGUAAUGGUAACGCGUCUCCCUCUUAUGGAAAAGACUGCCGGUUCGAGUCCCGUACGGAACG	≤ 0.5
GUUCCGUUGGCGUAAUGGUAACGCGUCUCCCUCUUAAGGAGAAGACUGCGGGUUGGAGUCCCGUACGGAACG	0.56
